Measurements as given in ChEMBL document CHEMBL1121872, “Mesoionic xanthine analogues: phosphodiesterase inhibitory and hypotensive activity” (J Med Chem, 1981).

Experiments:
[1] = test system: Rattus norvegicus; test: Decrease in arterial blood pressure in anesthetized rats at 2.5 mg/kg intravenous femoral injection; assay type: functional, Artery; design: unit not given here
[2] = test system: Rattus norvegicus; test: Decrease in arterial blood pressure in anesthetized rats at 30 mg/kg intravenous femoral injection; assay type: functional, Artery
[3] = test system: Rattus norvegicus; test: Decrease in arterial blood pressure in anesthetized rats at 10 mg/kg intravenous femoral injection; assay type: functional, Artery; design: unit not given here
[4] = test system: Rattus norvegicus; test: Decrease in arterial blood pressure in anesthetized rats at 15 mg/kg after intravenous femoral injection; assay type: functional, Artery; design: unit not given here
[5] = test system: Rattus norvegicus; test: Decrease in arterial blood pressure in anesthetized rats at 5 mg/kg intravenous femoral injection; assay type: functional, Artery; design: unit not given here
[6] = species on record: Bos taurus; test: Compound was evaluated for potency against c-AMP phosphodiesterase relative to theophylline
In short: (§1)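 Bovine heart PDE (Klee method) with 1 μM [3H]cAMP. […] Compounds needing ethanol (2.5% final) are compared with a theophylline control run with ethanol; the others with one run without ethanol. Potency is expressed relative to that theophylline control.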

[7] = target: T1, Heart phosphodiesterase (Bos taurus, UniProt Q01061+P14100+E1BN64); test: In vitro inhibition of bovine heart phosphodiesterase (PDE I); assay type: protein assay
In short: (§2)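 Bovine heart phosphodiesterase (Klee method) with 1 μM [3H]cAMP as substrate. Poorly soluble compounds were dissolved in 95% EtOH, 2.5% final, then diluted with buffer. […] I50 is the concentration where V0/V = 2, read from a V0/V vs. concentration plot. Each value averages two consecutive runs, in duplicate or triplicate.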

[8] = test system: Rattus norvegicus; test: Decrease in blood pressure at 15 mg/kg in rat; assay type: functional
In short: (§3)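 Male Sprague-Dawley rats (250–385 g), pentobarbital-anesthetized (50 mg/kg ip); right femoral artery cannulated for arterial pressure via transducer, left femoral vein for iv dosing. Each injection flushed with 0.3 mL saline, preceded by equal-volume saline control; 5-min intervals or until pressure returned to baseline. Fall in mean arterial pressure expressed relative to theophylline 2.5 mg/kg control in same animal; n determinations given.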

[9] = target: T1, Heart phosphodiesterase; test: Inhibition of bovine heart cAMP-phosphodiesterase with ethanol; assay type: protein assay
In short: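 Bovine heart PDE, Klee method with 1 μM [3H]cAMP as substrate. Compounds were predissolved in 95% EtOH, giving 2.5% ethanol final, then diluted in buffer. A theophylline control was run with ethanol present. […] I50 was taken where V0/V = 2 from a V0/V vs concentration plot. Each value averages two consecutive runs, done in duplicate or triplicate.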

[10] = test system: Rattus norvegicus; test: Decrease in blood pressure at 2.5 mg/kg in rat; assay type: functional; in short: as §3
[11] = test system: Rattus norvegicus; test: Decrease in blood pressure at 5 mg/kg in rat; assay type: functional; in short: as §3
[12] = test system: Rattus norvegicus; test: Decrease in arterial blood pressure in anesthetized rats at 60 mg/kg intravenous femoral injection; assay type: functional, Artery
[13] = target: Heart phosphodiesterase (Bos taurus) (UniProt Q01061+P14100+E1BN64); test: Inhibition of bovine heart cAMP-phosphodiesterase relative to theophylline (Insoluble); assay type: protein assay; in short: as §1
[14] = target: T1, Heart phosphodiesterase; test: Inhibition of bovine heart cAMP-phosphodiesterase (Insoluble); assay type: protein assay; in short: as §2

## CCCCN1C(=O)CC(=O)[n+]2ccsc21
[1]
  Mean arterial blood pressure: 0.9
[2]
  Mean arterial blood pressure: 2.9
[3]
  Mean arterial blood pressure: 1.2
[4]
  Mean arterial blood pressure: 1.2
[5]
  Mean arterial blood pressure: 0.6

## CCC1C(=O)N2C=CSC2=[N+](CC2CC2)C1=O (configuration not stated)
[6]
  Relative potency: 0.7
[7]
  I50: 396 µM

## CCN1C(=O)C(CC(C)C)C(=O)[n+]2ncsc21 (configuration not stated)
[6]
  Relative potency: 2.7
[7]
  I50: 154 µM

## CCN1C(=O)C(c2ccccc2)C(=O)[n+]2ncsc21 (configuration not stated)
[6]
  Relative potency: 17.2
[7]
  I50: 24 µM

## Cn1c(=O)c2nc[nH]c2n(C)c1=O.O [THEOPHYLLINE]
[1]
  Mean arterial blood pressure: 1
[8]
  Blood pressure: 31.9 mmHg
[9]
  I50: 412 µM
[4]
  Mean arterial blood pressure: 2.36
[5]
  Mean arterial blood pressure: 2.34
[10]
  Blood pressure: 13.5 mmHg
[11]
  Blood pressure: 31.6 mmHg

## CCN1C(=O)C(C)C(=O)[n+]2nc(C)sc21 (configuration not stated)
[1]
  Mean arterial blood pressure: 0.2
[6]
  Relative potency: 0.1
[7]
  I50: 2453 µM
[3]
  Mean arterial blood pressure: 0.4
[4]
  Mean arterial blood pressure: 0.5
[5]
  Mean arterial blood pressure: 0.3

## CCC1C(=O)N(CC)c2scc[n+]2C1=O (configuration not stated)
[1]
  Mean arterial blood pressure: 0.3
[6]
  Relative potency: 0.3
[7]
  I50: 858 µM
[3]
  Mean arterial blood pressure: 0.8
[4]
  Mean arterial blood pressure: 1.2
[5]
  Mean arterial blood pressure: 0.6

## CC[N+]1=C2SC=NN2C(=O)CC1=O
[6]
  Relative potency: 0.5
[7]
  I50: 774 µM

## CCCCCC1C(=O)N(CC)c2scn[n+]2C1=O (configuration not stated)
[6]
  Relative potency: 2.6
[7]
  I50: 156 µM

## CC1C(=O)N(Cc2cccc(Cl)c2)c2scc(-c3ccccc3)[n+]2C1=O (configuration not stated)
[6]
  Relative potency: 2.7
[7]
  I50: 152 µM

## CCC(C)C1C(=O)N(CC)c2scn[n+]2C1=O (configuration not stated)
[6]
  Relative potency: 1.8
[7]
  I50: 233 µM

## CCN1C(=O)C(C(C)C)C(=O)[n+]2ncsc21 (configuration not stated)
[6]
  Relative potency: 1.6
[7]
  I50: 254 µM

## CCN1C(=O)C(Cc2ccc(Cl)cc2)C(=O)[n+]2ncsc21 (configuration not stated)
[6]
  Relative potency: 42.9
[7]
  I50: 9.6 µM

## CCC1C(=O)N(CC)c2sc(C)n[n+]2C1=O (configuration not stated)
[1]
  Mean arterial blood pressure: 0
[6]
  Relative potency: 0.2
[2]
  Mean arterial blood pressure: 1.2
[12]
  Mean arterial blood pressure: 1.9
[7]
  I50: 1689 µM
[3]
  Mean arterial blood pressure: 0.6
[4]
  Mean arterial blood pressure: 0.3
[5]
  Mean arterial blood pressure: 0.3

## CC(C)Cn1c(=O)n(C)c(=O)c2nc[nH]c21 [ISOBUTYLMETHYLXANTHINE]
[6]
  Relative potency: 28.9
[7]
  I50: 9.9 µM

## CC[N+]1=C2SC=NN2C(=O)C(C)C1=O (configuration not stated)
[1]
  Mean arterial blood pressure: 0.9
[6]
  Relative potency: 0.4
[2]
  Mean arterial blood pressure: 7.5
[7]
  I50: 1160 µM
[3]
  Mean arterial blood pressure: 1.6
[4]
  Mean arterial blood pressure: 1.2
[5]
  Mean arterial blood pressure: 2.2

## CCc1n[n+]2c(s1)N(CC)C(=O)C(CC)C2=O (configuration not stated)
[6]
  Relative potency: 0.1
[7]
  I50: 1980 µM

## CCN1C(=O)C(Cc2ccc(OC)cc2)C(=O)[n+]2ncsc21 (configuration not stated)
[13]
  Relative potency: Insoluble
[14]
  I50: Insoluble

## CC[N+]1=C2SC=NN2C(=O)C(Cc2ccccc2)C1=O (configuration not stated)
[6]
  Relative potency: 7.9
[7]
  I50: 52 µM

## Cn1c(=O)c2[nH]cnc2n(C)c1=O
[6]
  Relative potency: 1

## CCC1C(=O)N2N=CSC2=[N+](CC)C1=O (configuration not stated)
[1]
  Mean arterial blood pressure: 0.4
[6]
  Relative potency: 0.7
[7]
  I50: 550 µM
[3]
  Mean arterial blood pressure: 1.6
[4]
  Mean arterial blood pressure: 0.7
[5]
  Mean arterial blood pressure: 0.6

## CCCC1C(=O)N(CC)c2scn[n+]2C1=O (configuration not stated)
[6]
  Relative potency: 1.6
[7]
  I50: 252 µM

## CCC1C(=O)N(CC2CC2)c2scc(-c3ccccc3)[n+]2C1=O (configuration not stated)
[6]
  Relative potency: 1.5
[7]
  I50: 287 µM

## CCC1C(=O)N(CC)c2scc(C)[n+]2C1=O (configuration not stated)
[6]
  Relative potency: 0.7
[7]
  I50: 412 µM

## O=C1CC(=O)[n+]2ccsc2N1Cc1cccc(Cl)c1
[6]
  Relative potency: 1.3
[7]
  I50: 308 µM

## CCc1n[n+]2c(s1)N(CC)C(=O)C(C)C2=O (configuration not stated)
[6]
  Relative potency: 0.1
[7]
  I50: 2411 µM
